Measurements taken from ChEMBL document CHEMBL1122617, “6,7-Dihydroxy-3-chromanamine: synthesis and pharmacological activity of an oxygen isostere of the dopamine agonist 6,7-dihydroxy-2-aminotetralin” (J Med Chem, 1984).

Columns and labels:
[1] = Partition coefficient (logP); format: physicochemical; conditions: octanol/water
How it was run: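 Log P measured in octanol-phosphate buffer at pH 7.4. Phases analysed by the same HPLC-electrochemical method. Mean ± SD, n = 6.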

[2] = species: Rattus norvegicus; assay: Concentration required to reduce the specific binding of [3H]NPA by 50% to rat corpus striatum; format: functional, organism-based
How it was run: (§1)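 Male rat (200-225 g) striatal homogenate, 2.5 mg wet weight per tube, in 15 mM Tris-HCl pH 7.5 with 1 mM EDTA and 0.01% ascorbic acid. [3H]NPA 0.50 nM final, 25 °C for 20 min. Nonspecific binding with 1 μM d-butaclamol. Displacer tested over 10⁻¹¹–10⁻⁵ M in triplicate. IC50 = 50% reduction of specific binding, mean ± SEM of three experiments.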

[3] = test system: Rattus norvegicus; assay: Effect on DOPAC metabolism was determined by measuring concentration of DOPAC at a time interval of 0 minutes after ip administration of 100 umol/kg of compound; format: functional, organism-based
[4] = test system: Rattus norvegicus; assay: Effect on DOPAC metabolism was determined by measuring concentration of DOPAC at a time interval of 15 minutes after ip administration of 100 umol/kg of compound; format: functional, organism-based
How it was run: (§2)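 Female rats (180-200 g) given 100 μmol/kg ip in saline with 0.1% sodium metabisulfite, killed at 15 or 45 min. Striatum frozen on dry ice and kept at -80 °C. DA, DOPAC and HVA isolated on Sephadex G-10, then measured by reversed-phase C18 HPLC with amperometric detection. Control cerebellum used as blank. Not corrected for recovery (86-89%). Mean ± SEM.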

[5] = test system: Rattus norvegicus; assay: Effect on DOPAC metabolism was determined by measuring concentration of DOPAC at a time interval of 45 minutes after ip administration of 100 umol/kg of compound; format: functional, organism-based; how it was run: as §2
[6] = test system: Rattus norvegicus; assay: Effect on HVA metabolism was determined by measuring concentration of HVA at a time interval of 0 minutes after ip administration of 100 umol/kg of compound; format: functional, organism-based
[7] = test system: Rattus norvegicus; assay: Effect on HVA metabolism was determined by measuring concentration of HVA at a time interval of 15 minutes after ip administration of 100 umol/kg of compound; format: functional, organism-based; how it was run: as §2
[8] = test system: Rattus norvegicus; assay: Effect on HVA metabolism was determined by measuring concentration of HVA at a time interval of 45 minutes after ip administration of 100 umol/kg of compound; format: functional, organism-based; how it was run: as §2
[9] = test system: Rattus norvegicus; assay: Effect on 6,7-dihydroxy-3-chromanamine metabolism was determined by measuring concentration of 6,7-dihydroxy-3-chromanamine at a time interval of 15 min after ip administration of 100 umol/kg of compound; format: functional, organism-based
How it was run: (§3)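 Female rats (180-200 g) given 100 μmol/kg ip in saline with 0.1% sodium metabisulfite. Killed at 15 or 45 min; striatum dissected, frozen on dry ice and kept at -80 °C. Drug level measured by HPLC with electrochemical detection, mobile phase 0.1 M phosphate-acetate pH 4.5, against a standard. Corrected for 78.8% recovery from spiked brain. Mean ± SEM, n = 8.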

[10] = test system: Rattus norvegicus; assay: Effect on 6,7-dihydroxy-3-chromanamine metabolism was determined by measuring concentration of 6,7-dihydroxy-3-chromanamine at a time interval of 45 min after ip administration of 100 umol/kg of compound; format: functional, organism-based; how it was run: as §3
[11] = test system: Rattus norvegicus; assay: Effect on DA metabolism was determined by measuring concentration of DA at a time interval of 0 minutes after ip administration of 100 umol/kg of compound; format: functional, organism-based
[12] = test system: Rattus norvegicus; assay: Effect on DA metabolism was determined by measuring concentration of DA at a time interval of 15 minutes after ip administration of 100 umol/kg of compound; format: functional, organism-based; how it was run: as §2
[13] = test system: Rattus norvegicus; assay: Effect on DA metabolism was determined by measuring concentration of DA at a time interval of 45 min after ip administration of 100 umol/kg of compound; format: functional, organism-based; how it was run: as §2
[14] = species: Rattus norvegicus; assay: Binding affinity to rat corpus striatum was determined using [3H]NPA as radioligand; format: functional; how it was run: as §1

Compound | logP [1] | IC50 [2] [nM] | Concentration [3] [µg/g] | Concentration [4] [µg/g] | Concentration [5] [µg/g] | Concentration [6] [µg/g] | Concentration [7] [µg/g] | Concentration [8] [µg/g] | Concentration [9] [nM/g] | Concentration [10] [nM/g] | Concentration [11] [µg/g] | Concentration [12] [µg/g] | Concentration [13] [µg/g] | Ki [14] [nM]
NC1COc2cc(O)c(O)cc2C1 (centres undefined) | 1.39 | 259 | 1.05 | 0.97 | 1.02 | 0.91 | 0.83 | 1.02 | 0.34 | 0.2 | 9.87 | 10.5 | 10.8 | 144
NC1CCc2cc(O)c(O)cc2C1 (centres undefined) | 1.88 | 24.5 |  |  |  |  |  |  |  |  |  |  |  | 12
CN1CCc2cccc3c2[C@H]1Cc1ccc(O)c(O)c1-3 [APOMORPHINE] |  | 22.6 |  |  |  |  |  |  |  |  |  |  |  | 10.5
